Calls of active or inactive are those of the source. No cut-off for these calls is given here.
Experiments:
Histone deacetylase [1] = assay: Inhibition of HDAC in human A2780 cells after 18 hrs by fluorescence assay; format: cell-based
[2] = system: A2780 CisR (Homo sapiens); assay: cells; settings: 72 h
A2780 [3] = assay: Cytotoxicity against human A2780 cells after 72 hrs by MTT assay; format: functional, cell-based; settings: A2780, 72 h
Histone deacetylase [4] = assay: Inhibition of HDAC in cisplatin resistant human A2780 cells after 18 hrs by fluorescence assay; format: cell-based
A2780 [5] = assay: Cytotoxicity against human A2780 cells up to 100 uM after 72 hrs by MTT assay; format: functional, cell-based
In short: (§1)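 A2780 or its cisplatin-resistant subclone A2780CisR, seeded 5000 cells/well, grown in RPMI 1640 with 10% FCS at 37 °C, 5% CO2. Compound exposure began 24 h after seeding and lasted 72 h. MTT (5 mg/mL in PBS) was added, formazan dissolved in DMSO, absorbance read at 544 and 690 nm. IC50 from four-parameter logistic fit, ≥3 experiments in triplicate.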

A2780 [6] = assay: Cytotoxicity against cisplatin resistant human A2780 cells up to 100 uM after 72 hrs by MTT assay; format: functional, cell-based; in short: as §1

Row | SMILES | IC50 (Histone deacetylase [1]) [µM] | IC50 [2] [µM] | IC50 (Histone deacetylase [4]) [µM] | IC50 (A2780 [3]) [µM] | Activity (A2780 [5]) | Activity (A2780 [6])
1 | CC(C)c1ccc(NC(=O)NOCCCCCC(=O)NO)cc1 | 2.86 | 58.8 | 2.05 | 27.1 |  | 
2 | O=C(CCCCCONC(=O)NNc1ccccc1)NO | 5.86 | 42.4 | 4.95 | 34.9 |  | 
3 | O=C(CCCCCONC(=O)Nc1cccc2ccccc12)NO | 1.06 | 7.87 | 0.9 | 7.63 |  | 
4 | O=C(CCCCCONC(=O)c1ccc(F)cc1)NO | 2.57 | 60.3 | 2 | 16.4 |  | 
5 | O=C(O)CCCCCONC(=O)Nc1cccc2ccccc12 |  | > 100 |  | > 100 | inactive | inactive
6 | O=C(CCCCCONC(=O)Nc1ccccc1)Nc1ccccc1O | 34 | 84.6 | 43.9 | 35 |  | 
7 | O=C(O)CCCCCONC(=O)Nc1ccc(F)cc1 | > 100 | 73.1 | > 100 | 67.8 |  | 
8 | O=C(CCCCONC(=O)Nc1ccccc1)NO | 15.2 | 35.2 | 16.6 | 62.6 |  | 
9 | CC(C)c1ccc(C(=O)NOCCCCCC(=O)NO)cc1 | 0.6 | 4.96 | 0.5 | 4.13 |  | 
10 | CC(C)(C)c1ccc(NC(=O)NOCCCCCC(=O)NO)cc1 | 1.41 | 8.8 | 1.32 | 6.34 |  | 
11 | O=C(O)CCCCCONC(=O)Nc1ccccc1 | > 100 | 72.5 | > 100 | 23.5 |  | 
12 | Cc1ccccc1C(=O)NOCCCCCC(=O)NO | 17.1 | 33.8 | 15.4 | 25.6 |  | 
13 | Cc1ccc(C(=O)NOCCCCCC(=O)NO)cc1 | 4.21 | 5 | 3.46 | 4.09 |  | 
14 | Cc1ccc(NC(=O)NOCCCCCC(=O)NO)cc1 | 1.45 | 10.2 | 1.43 | 8.05 |  | 
15 | Cc1cccc(NC(=O)NOCCCCCC(=O)NO)c1 | 7.63 | 8.12 | 5.38 | 8.33 |  | 
16 | COc1ccc(NC(=O)NOCCCCCC(=O)O)cc1 |  | > 100 |  | > 100 | inactive | inactive

More lines, main results first:

Row | IC50 (Histone deacetylase [1]) [µM] | IC50 [2] [µM] | IC50 (Histone deacetylase [4]) [µM] | SMILES | IC50 (A2780 [3]) [µM] | Activity (A2780 [5]) | Activity (A2780 [6])
17 | 2.04 | 9.34 | 1.66 | O=C(CCCCCONC(=O)Nc1ccc(F)cc1)NO | 9.05 |  | 
18 | 5.27 | 5.11 | 4.64 | Cc1cc(C)cc(NC(=O)NOCCCCCC(=O)NO)c1 | 2.43 |  | 
19 | 1.07 | 11.6 | 0.85 | O=C(CCCCCONC(=O)Nc1cnc2ccccc2c1)NO | 10.8 |  | 
20 | 11.7 | 30.1 | 8.86 | Cc1ccccc1NC(=O)NOCCCCCC(=O)NO | 23 |  | 
21 | 1.7 | 5.47 | 1.71 | O=C(CCCCCONC(=O)Nc1ccccc1)NO | 8.47 |  | 
22 | 6.64 | 18.2 | 5.73 | COc1ccc(NC(=O)NOCCCCCC(=O)NO)cc1 | 10.3 |  | 
23 |  | > 100 |  | Cc1ccc(NC(=O)NOCCCCCC(=O)O)cc1 | > 100 | inactive | inactive
24 | > 100 | > 100 | > 100 | CN(O)C(=O)CCCCCONC(=O)Nc1ccccc1 | 87.9 |  | 
25 | 1.58 | 5.72 | 1.26 | O=C(CCCCCONC(=O)c1ccccc1)NO | 8.33 |  | 
26 | 34 | 86.9 | 43.9 | Nc1ccccc1NC(=O)CCCCCONC(=O)Nc1ccccc1 | 62.5 |  | 
27 | 2.09 | 30.8 | 1.95 | O=C(CCCCCONC(=O)c1ccc(C(F)(F)F)cc1)NO | 9.53 |  | 
28 |  | 0.22 |  | CC(/C=C/C(=O)NO)=C\[C@@H](C)C(=O)c1ccc(N(C)C)cc1 [TRICHOSTATIN] | 0.29 |  | 

Reference: ChEMBL document CHEMBL2311425, “Histone deacetylase (HDAC) inhibitors with a novel connecting unit linker region reveal a selectivity profile for HDAC4 and HDAC5 with improved activity against chemoresistant cancer cells” (J Med Chem, 2013)
